Reference: ChEMBL document CHEMBL1148122, “Sesquiterpenoids from Tithonia diversifolia with potential cancer chemopreventive activity” (J Nat Prod, 2002)
≈ marks a conversion by molar mass, not a printed value. Calls of active or inactive are those of the source. The rule behind the calls is not given here.

Legend:
Col2 = assay: Antiproliferative activity against human Col2 cells after 3 days by sulforhodamine B assay; format: functional, cell-based; details: for IC50: Col2, 72 h
Summary of the method: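 Col2 human colon cancer cells grown in MEME with 10% NEAA, antibiotic-antimycotic and 10% FBS at 37 °C, 5% CO2. Exponentially growing cells were added to wells containing compounds in DMSO and grown 3 days. Cells were then TCA-fixed and stained with 0.4% SRB in 1% acetic acid, and the dye was solubilized in 0.1 M Tris. Absorbance read at 515 nm; % growth calculated against day-0 and DMSO-control absorbances.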

HL-60 = assay: Induction of cell differentiation of human HL60 cells at 4 ug/mL after 4 days by non-specific esterase determination; format: functional, cell-based; details: for % differentiation: HL-60, 96 h
Summary of the method: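 HL-60 cells kept in RPMI 1640 with 10% fetal calf serum and penicillin/streptomycin at 37 °C, 5% CO2. Cells at 1.2 × 10^5 cells/mL, preincubated 18 h, then added to compounds in DMSO (final 0.1% v/v). After 4 days, α-naphthyl acetate esterase was stained cytochemically, ≥200 cells counted microscopically in duplicate, and the % differentiated cells recorded.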

[1] = Inhibition of 7,12-dimethylbenz[a]anthracene-induced preneoplastic lesions in a BALB/c mouse mammary gland culture at 10 ug/mL treated for 10 days before DMBA-challenge measured after 14 days; format: functional, tissue-based
Summary of the method: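 BALB/c female mice were primed 9 days with estradiol (1 µg) and progesterone (1 mg). Second thoracic mammary glands were cultured 10 days at 37 °C in 95% O2/5% CO2 in Waymouth's 752/1 MB medium with insulin, prolactin, aldosterone and hydrocortisone. DMBA 2 µg/mL was given at 72–96 h and compounds on days 1–10. Glands then regressed 14 days with insulin only and were scored for lesion incidence. % inhibition is relative to the DMBA control.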

| SMILES | IC50 (Col2) [µg/mL] | % differentiation (HL-60) [%] | % inhibition [1] [%] | Activity (Col2) | Activity (HL-60) |
| --- | --- | --- | --- | --- | --- |
| C=C1C(=O)O[C@@H]2/C=C(/C)C(=O)/C=C/[C@](C)(O)C[C@@H](OC(=O)C(C)C)[C@@H]12 [TAGITININ C] | 0.7 (≈ 2.01 µM) | 20 | 44.4 | – | – |
| C=C1C(=O)O[C@H]2[C@H]1[C@H](OC(=O)C(C)C)C[C@@]1(C)[C@H](O)C[C@H](OC(C)=O)[C@@](C)(O)[C@H]21 [TITHOFOLINOLIDE] | > 20 | 37.4 | 40.2 | – | – |
| COC(=O)/C=C/[C@@H]1CC[C@@]2(C)CC[C@@H](OC(C)=O)[C@@](C)(O)[C@@H]2C1 | > 20 | < 10 | – | – | – |
| C=C(C(=O)OC)[C@@H]1CC[C@@]2(C)CC[C@@H](OC(C)=O)[C@@](C)(O)[C@@H]2C1 | – | – | – | inactive | inactive |
| C=C1C(=O)O[C@@H]2/C=C(/C)C(=O)[C@@H]3O[C@H]3[C@](C)(O)C[C@@H](OC(=O)C(C)C)[C@@H]12 | 1.7 (≈ 4.67 µM) | < 10 | 44.4 | – | – |
| C=C1C(=O)O[C@@H]2C[C@H](C)[C@]3(O)O[C@@](C)(C[C@H]3O)C[C@@H](OC(=O)C(C)C)[C@@H]12 | > 20 | < 10 | – | – | – |
| C=C1C(=O)O[C@@H]2C[C@H](C)[C@@]3(O)C[C@H](O)[C@@](C)(C[C@@H](OC(=O)C(C)C)[C@@H]12)O3 | – | – | – | inactive | inactive |
| C=C1C(=O)O[C@@H]2C[C@H](C)[C@@]3(O)CC[C@@](C)(C[C@@H](OC(=O)C(C)C)[C@@H]12)O3 | – | – | – | inactive | inactive |
| C=C1C(=O)O[C@H]2[C@H]1[C@H](OC(=O)C(C)C)C[C@@](C)(O)[C@@H]1CC(=O)[C@@](C)(O)[C@H]21 | 18.9 (≈ 51.6 µM) | 32.4 | 48.7 | – | – |
| C=C1C(=O)O[C@H]2[C@H]1[C@H](OC(=O)C(C)C)C[C@@]1(C)[C@H](O)C[C@H](OC(C)=O)C(=C)[C@H]21 | 5.9 (≈ 15 µM) | 33.9 | 63 | – | – |
